ChEMBL document CHEMBL3596119, “Synthesis and biological characterization of a promising F-18 PET tracer for vesicular acetylcholine transporter” (Bioorg Med Chem, 2015)

Experiments:
[1] = tested on: Rattus norvegicus; experiment: Biodistribution in Sprague-Dawley rat fat at 2.2 MBq/120 uL, iv after 60 mins by gamma counting; assay type: ADME, organism-based, Adipose tissue; details: in vivo, 1 h
In short: (§1)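 Adult male SD rats, isoflurane (2-3%)/oxygen anesthesia, tail-vein injection of ~2.2 MBq/120 μL tracer in 10% ethanol in saline; euthanized under anesthesia at the stated time (n = 4 per time point). Brain dissected into regions, remainder kept for total brain; organs, blood, bone collected and weighed, gamma-counted against a standard dilution of injectate; %ID/g calculated.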

[2] = tested on: Pancreas; experiment: Biodistribution in Sprague-Dawley rat pancreas at 2.2 MBq/120 uL, iv after 60 mins by gamma counting; assay type: ADME, organism-based; details: in vivo, 1 h; in short: as §1
[3] = tested on: Spleen; experiment: Biodistribution in Sprague-Dawley rat spleen at 2.2 MBq/120 uL, iv after 60 mins by gamma counting; assay type: ADME, organism-based; details: in vivo, 1 h; in short: as §1
[4] = tested on: Kidney; experiment: Biodistribution in Sprague-Dawley rat kidney at 2.2 MBq/120 uL, iv after 60 mins by gamma counting; assay type: ADME, organism-based; details: in vivo, 1 h; in short: as §1
[5] = tested on: Liver; experiment: Biodistribution in Sprague-Dawley rat liver at 2.2 MBq/120 uL, iv after 60 mins by gamma counting; assay type: ADME, organism-based; details: in vivo, 1 h; in short: as §1
[6] = tested on: Rattus norvegicus; experiment: Biodistribution in Sprague-Dawley rat total brain at 2.2 MBq/120 uL, iv after 60 mins by gamma counting; assay type: ADME, organism-based; details: in vivo, 1 h
In short: (§2)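 Injected by tail vein in 10% ethanol in saline into adult male SD rats under 2-3% isoflurane/oxygen anesthesia. Rats were killed under anesthesia, n = 4 per time point. Total brain and other tissues were weighed and gamma-counted against a standard dilution of the injectate. Values are %ID/g.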

[7] = tested on: Blood; experiment: Biodistribution in Sprague-Dawley rat blood at 2.2 MBq/120 uL, iv after 120 mins by gamma counting; assay type: ADME, organism-based; details: in vivo, 2 h; in short: as §1
[8] = tested on: Heart; experiment: Biodistribution in Sprague-Dawley rat heart at 2.2 MBq/120 uL, iv after 120 mins by gamma counting; assay type: ADME, organism-based; details: in vivo, 2 h; in short: as §1
[9] = tested on: Lung; experiment: Biodistribution in Sprague-Dawley rat lung at 2.2 MBq/120 uL, iv after 120 mins by gamma counting; assay type: ADME, organism-based; details: in vivo, 2 h; in short: as §1
[10] = tested on: Rattus norvegicus; experiment: Biodistribution in Sprague-Dawley rat fat at 2.2 MBq/120 uL, iv after 120 mins by gamma counting; assay type: ADME, organism-based, Adipose tissue; details: in vivo, 2 h; in short: as §1
[11] = tested on: Spleen; experiment: Biodistribution in Sprague-Dawley rat spleen at 2.2 MBq/120 uL, iv after 120 mins by gamma counting; assay type: ADME, organism-based; details: in vivo, 2 h; in short: as §1
[12] = tested on: Cortex; experiment: Biodistribution in Sprague-Dawley rat cortex at 2.2 MBq/120 uL, iv after 5 mins by gamma counting; assay type: ADME, organism-based; details: in vivo; in short: as §1
[13] = tested on: Striatum; experiment: Biodistribution in Sprague-Dawley rat striatum at 2.2 MBq/120 uL, iv after 5 mins by gamma counting; assay type: ADME, organism-based; details: in vivo; in short: as §1
[14] = tested on: Hippocampus; experiment: Biodistribution in Sprague-Dawley rat hippocampus at 2.2 MBq/120 uL, iv after 5 mins by gamma counting; assay type: ADME, organism-based; details: in vivo; in short: as §1
[15] = tested on: Striatum; experiment: Biodistribution in Sprague-Dawley rat striatum at 2.2 MBq/120 uL, iv after 30 mins by gamma counting; assay type: ADME, organism-based; details: in vivo, 0.5 h; in short: as §1
[16] = tested on: Striatum; experiment: Biodistribution in Sprague-Dawley rat striatum at 2.2 MBq/120 uL, iv after 60 mins by gamma counting; assay type: ADME, organism-based; details: in vivo, 1 h; in short: as §1
[17] = tested on: Striatum; experiment: Biodistribution in Sprague-Dawley rat striatum at 2.2 MBq/120 uL, iv after 120 mins by gamma counting; assay type: ADME, organism-based; details: in vivo, 2 h; in short: as §1
[18] = Drug uptake in cynomolgus monkey striatum at 296 to 410 MBq administered via venous catheter after 120 mins by microPET imaging in presence of 0.25 mg/kg (-)-vesamicol; assay type: ADME, organism-based, Macaca fascicularis; details: in vivo, 2 h
In short: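 Blocking scan: (-)-vesamicol 0.25 mg/kg was given through the venous catheter 5 min before the tracer (296–410 MBq). The monkey was under isoflurane anesthesia. A 2 h dynamic microPET scan followed, and striatal and cerebellar time-activity curves were generated.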

[19] = tested on: Plasma; experiment: Metabolic stability in monkey plasma assessed as radioactivity at 15 to 106 MBq after 5 to 60 mins by HPLC analysis; assay type: ADME, cell-free, Macaca mulatta; details: rhesus monkey
[20] = tested on: Plasma; experiment: Retention time in monkey plasma assessed as radioactivity at 15 to 106 MBq after 5 to 60 mins by HPLC analysis; assay type: ADME, cell-free, Macaca mulatta; details: rhesus monkey
[21] = tested on: Plasma; experiment: Drug metabolism in Sprague-Dawley rat plasma assessed as radioactivity at 15 to 106 MBq, iv after 5 to 60 mins by HPLC analysis; assay type: ADME, organism-based
[22] = tested on: Striatum; experiment: Ex-vivo drug uptake in Sprague-Dawley rat striatum at 63 MBq, iv after 60 mins by autoradiography; assay type: ADME, organism-based; details: 1 h
In short: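 One adult male SD rat received ~63.0 MBq by tail vein under anesthesia and was killed at 60 min. The brain was snap-frozen and cut into 100 μm horizontal sections. Sections were exposed to film for 12 h at -80 °C. Striatum-to-cerebellum ratio was quantified over 30 slices.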

[23] = tested on: Blood; experiment: Biodistribution in Sprague-Dawley rat blood at 2.2 MBq/120 uL, iv after 5 mins by gamma counting; assay type: ADME, organism-based; details: in vivo; in short: as §1
[24] = tested on: Heart; experiment: Biodistribution in Sprague-Dawley rat heart at 2.2 MBq/120 uL, iv after 5 mins by gamma counting; assay type: ADME, organism-based; details: in vivo; in short: as §1
[25] = tested on: Lung; experiment: Biodistribution in Sprague-Dawley rat lung at 2.2 MBq/120 uL, iv after 5 mins by gamma counting; assay type: ADME, organism-based; details: in vivo; in short: as §1
[26] = tested on: Muscle tissue; experiment: Biodistribution in Sprague-Dawley rat muscle at 2.2 MBq/120 uL, iv after 5 mins by gamma counting; assay type: ADME, organism-based; details: in vivo; in short: as §1
[27] = tested on: Rattus norvegicus; experiment: Biodistribution in Sprague-Dawley rat fat at 2.2 MBq/120 uL, iv after 5 mins by gamma counting; assay type: ADME, organism-based, Adipose tissue; details: in vivo; in short: as §1
[28] = tested on: Pancreas; experiment: Biodistribution in Sprague-Dawley rat pancreas at 2.2 MBq/120 uL, iv after 5 mins by gamma counting; assay type: ADME, organism-based; details: in vivo; in short: as §1
[29] = tested on: Kidney; experiment: Biodistribution in Sprague-Dawley rat kidney at 2.2 MBq/120 uL, iv after 5 mins by gamma counting; assay type: ADME, organism-based; details: in vivo; in short: as §1
[30] = tested on: Liver; experiment: Biodistribution in Sprague-Dawley rat liver at 2.2 MBq/120 uL, iv after 5 mins by gamma counting; assay type: ADME, organism-based; details: in vivo; in short: as §1
[31] = tested on: Bone; experiment: Biodistribution in Sprague-Dawley rat bone at 2.2 MBq/120 uL, iv after 5 mins by gamma counting; assay type: ADME, organism-based, Bone element; details: in vivo; in short: as §1
[32] = tested on: Rattus norvegicus; experiment: Biodistribution in Sprague-Dawley rat total brain at 2.2 MBq/120 uL, iv after 5 mins by gamma counting; assay type: ADME, organism-based; details: in vivo; in short: as §2
[33] = tested on: Lung; experiment: Biodistribution in Sprague-Dawley rat lung at 2.2 MBq/120 uL, iv after 30 mins by gamma counting; assay type: ADME, organism-based; details: in vivo, 0.5 h; in short: as §1
[34] = tested on: Muscle tissue; experiment: Biodistribution in Sprague-Dawley rat muscle at 2.2 MBq/120 uL, iv after 30 mins by gamma counting; assay type: ADME, organism-based; details: in vivo, 0.5 h; in short: as §1
[35] = tested on: Rattus norvegicus; experiment: Biodistribution in Sprague-Dawley rat fat at 2.2 MBq/120 uL, iv after 30 mins by gamma counting; assay type: ADME, organism-based, Adipose tissue; details: in vivo, 0.5 h; in short: as §1
[36] = tested on: Pancreas; experiment: Biodistribution in Sprague-Dawley rat pancreas at 2.2 MBq/120 uL, iv after 30 mins by gamma counting; assay type: ADME, organism-based; details: in vivo, 0.5 h; in short: as §1
[37] = tested on: Bone; experiment: Biodistribution in Sprague-Dawley rat bone at 2.2 MBq/120 uL, iv after 30 mins by gamma counting; assay type: ADME, organism-based, Bone element; details: in vivo, 0.5 h; in short: as §1
[38] = tested on: Rattus norvegicus; experiment: Biodistribution in Sprague-Dawley rat total brain at 2.2 MBq/120 uL, iv after 30 mins by gamma counting; assay type: ADME, organism-based; details: in vivo, 0.5 h; in short: as §2
[39] = tested on: Blood; experiment: Biodistribution in Sprague-Dawley rat blood at 2.2 MBq/120 uL, iv after 60 mins by gamma counting; assay type: ADME, organism-based; details: in vivo, 1 h; in short: as §1
[40] = tested on: Heart; experiment: Biodistribution in Sprague-Dawley rat heart at 2.2 MBq/120 uL, iv after 60 mins by gamma counting; assay type: ADME, organism-based; details: in vivo, 1 h; in short: as §1

For `O=C(c1ccc(F)cc1)C1CCN(C2Cc3c(cccc3OCC[18F])CC2O)CC1` (single isomer, unassigned; (-)), the Drug uptake [1] was 0.548 % ID/g, the Drug uptake [2] was 1.324 % ID/g and the Drug uptake [3] was 0.505 % ID/g. It also gave a Drug uptake [4] of 0.604 % ID/g, a Drug uptake [5] of 0.456 % ID/g and a Drug uptake [6] of 0.425 % ID/g. It also gave a Drug uptake [7] of 0.356 % ID/g, a Drug uptake [8] of 0.336 % ID/g and a Drug uptake [9] of 0.551 % ID/g. It also gave a Drug uptake [10] of 0.56 % ID/g, a Drug uptake [11] of 0.376 % ID/g and a Drug uptake [12] of 0.777 % ID/g. It also gave a Drug uptake [13] of 0.782 % ID/g, a Drug uptake [14] of 0.645 % ID/g and a Drug uptake [15] of 0.886 % ID/g. The Drug uptake [16] was 0.819 % ID/g, the Drug uptake [17] was 0.761 % ID/g and the Drug uptake [18] was “Not Active”. The Stability [19] was 76%, the Retention_time [20] was 9 min and the Drug metabolism [21] was “metabolite_detected”. The Drug uptake [22] was “Active”, the Drug uptake [23] was 0.209 % ID/g and the Drug uptake [24] was 0.706 % ID/g. For the same molecule, the Drug uptake [25] was 2.255 % ID/g, the Drug uptake [26] was 0.171 % ID/g and the Drug uptake [27] was 0.144 % ID/g. For the same molecule, the Drug uptake [28] was 1.202 % ID/g, the Drug uptake [29] was 2.363 % ID/g and the Drug uptake [30] was 1.065 % ID/g. The Drug uptake [31] was 0.426 % ID/g, the Drug uptake [32] was 0.684 % ID/g and the Drug uptake [33] was 0.973 % ID/g. It also gave a Drug uptake [34] of 0.258 % ID/g, a Drug uptake [35] of 0.324 % ID/g and a Drug uptake [36] of 1.2 % ID/g. It also gave a Drug uptake [37] of 0.369 % ID/g, a Drug uptake [38] of 0.482 % ID/g and a Drug uptake [39] of 0.338 % ID/g. It also gave a Drug uptake [40] of 0.357 % ID/g.
